Experimental data published in ChEMBL document CHEMBL1144905, “More lipophilic dialkyldiamine-based diazeniumdiolates: synthesis, characterization, and application in preparing thromboresistant nitric oxide release polymeric coatings” (J Med Chem, 2003).

Assay: Apparent half life period in PBS buffer
Type: ADME
Settings: not given
Method in brief: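 Half-life by chemiluminescence at 37 °C. Diazeniumdiolate in 10 mM NaOH (or, if water-insoluble, in THF or NaOH/MeOH), 25–100 µL, injected into 3 mL deoxygenated 100 mM phosphate buffer pH 7.4 with 137 mM NaCl and 2.7 mM KCl. NO released, removed by nitrogen purge, read every 0.25 s to baseline. Half-life = time to release half of total possible NO.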

For `CCCCCNCCCCCCN(CCCCC)/[N+]([O-])=N/O`, which half-life is on record?
The half-life was 4.65 min.

For `CNCCCCCCN(C)/[N+]([O-])=N/O`, which half-life is on record?
Its half-life is 1.12 min.

For `CCNCCCCCCN(CC)/[N+]([O-])=N/O`, which half-life is on record?
Its half-life is 5.78 min.

For `CCCCNCCCCCCN(CCCC)/[N+]([O-])=N/O`, which half-life is on record?
The half-life was 4.95 min.

Which half-life does the source give for `CCCNCCCCCCN(CCC)/[N+]([O-])=N/O` here?
The half-life was 5.32 min.

Assay: Partition coefficient (logP)
Type: physicochemical
Settings: octanol/water
Method in brief: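 Octanol/water partition coefficient calculated with ChemDraw, not measured.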

With `CCCCCCNCCCCCCN(CCCCCC)/[N+]([O-])=N/O` as the molecule, how does the logP read?
Its logP is 6.26.

For `CCCCCNCCCCCCN(CCCCC)/[N+]([O-])=N/O`, which logP is on record?
The logP was 5.21.

Which logP does the source give for `CNCCCCCCN(C)/[N+]([O-])=N/O` here?
Its logP is 0.97.

For `CCNCCCCCCN(CC)/[N+]([O-])=N/O`, which logP is on record?
Its logP is 2.03.

For `CCCCNCCCCCCN(CCCC)/[N+]([O-])=N/O`, which logP is on record?
The logP was 4.15.

With `CCCNCCCCCCN(CCC)/[N+]([O-])=N/O` as the molecule, how does the logP read?
The logP was 3.09.
